Measurements: ChEMBL document CHEMBL3098028, “Synthesis and in vitro and in vivo pharmacological evaluation of new 4-aminoquinoline-based compounds” (ACS Med Chem Lett, 2013)
In brackets after ≈: the same amount, converted by molar mass.

Assays:
Mus musculus = test: AUC (0 to infinity) in C57BL/6 mouse at 40 mg/kg, po; type: ADME, organism-based, Plasma; set-up: time infinity, dose 40 mg/kg, route oral; conditions: in vivo
Method in brief: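 Healthy male C57/BL6 mice received a single intravenous dose (2.5 or 5.0 mg/kg) or oral dose (20 or 40 mg/kg). Plasma concentrations were followed over time to give AUC0-∞ in min·μmol/L, alongside t1/2, CL, Vd, Vss, Cmax, Tmax and oral bioavailability. Values are means of five animals.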

Cytochrome P450 2C8 = target: T1, Cytochrome P450 2C8 (Homo sapiens, UniProt P10632); test: Inhibition of CYP2C8 in human liver microsomes assessed as paclitaxel 6alpha-hydroxylation after 20 mins by LC-MS/MS analysis; type: ADME
T1 sequence (P10632 whole entry): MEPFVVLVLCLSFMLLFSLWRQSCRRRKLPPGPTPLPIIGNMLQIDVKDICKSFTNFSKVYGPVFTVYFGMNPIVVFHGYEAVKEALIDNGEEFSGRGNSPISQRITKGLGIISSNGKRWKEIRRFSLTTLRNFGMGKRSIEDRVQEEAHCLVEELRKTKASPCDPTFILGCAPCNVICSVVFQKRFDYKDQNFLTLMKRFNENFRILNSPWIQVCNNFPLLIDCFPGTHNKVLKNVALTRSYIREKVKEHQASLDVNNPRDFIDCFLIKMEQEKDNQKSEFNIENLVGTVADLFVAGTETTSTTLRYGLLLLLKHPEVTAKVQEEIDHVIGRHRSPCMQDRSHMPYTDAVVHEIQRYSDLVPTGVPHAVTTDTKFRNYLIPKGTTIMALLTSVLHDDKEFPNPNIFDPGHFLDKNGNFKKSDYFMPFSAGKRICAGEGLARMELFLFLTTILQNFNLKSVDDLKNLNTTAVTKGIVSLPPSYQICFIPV

[1] = Drug metabolism in hepatocytes (unknown origin) assessed as 2-(5-((4-chlorophenyl)(2-(7-chloroquinolin-4-ylamino)ethylamino)methyl)-1H-tetrazol-1-yl)-2-methylpropan-1-ol level at 5 uM after 6 hrs by LC-MS/MS analysis; type: ADME, cell-based, Hepatocyte
Liver microsome [2] = test: Drug metabolism in human liver microsomes assessed as 4-(2-((1-tert-butyl-1H-tetrazol-5-yl)(4-chlorophenyl)methylamino)ethylamino)-7-chloroquinoline 1-oxide level at 5 uM after 1 hr by LC-MS/MS analysis; type: ADME
Liver microsome [3] = test: Drug metabolism in human liver microsomes assessed as 2-(5-((4-chlorophenyl)(2-(7-chloroquinolin-4-ylamino)ethylamino)methyl)-1H-tetrazol-1-yl)-2-methylpropan-1-ol level at 5 uM after 1 hr by LC-MS/MS analysis; type: ADME
[4] = Kinetic solubility of the compound in phosphate buffered saline at pH 7.4 after 2 hrs by HPLC analysis; type: physicochemical; conditions: read-out: Kinetic_solubility

## CC(C)(C)n1nnnc1C(NCCNc1ccnc2cc(Cl)ccc12)c1ccc(Cl)cc1 (stereo unspecified)
Mus musculus
  AUC: 541 µmol·min/L
Cytochrome P450 2C8
  IC50: 12.7 µM
[1]
  Drug metabolism: Active
Liver microsome [2]
  Drug metabolism: Active
Liver microsome [3]
  Drug metabolism: Active
[4]
  solubility kinetic at 2 h: 6.88 µM (≈ 3.24 µg/mL)
